Intrinsic clearance and EC50 data for 35 compounds are collected here from ChEMBL document CHEMBL4308828, “Fragment Based Optimization of Metabotropic Glutamate Receptor 2 (mGluR2) Positive Allosteric Modulators in the Absence of Structural Information” (J Med Chem, 2018).

SMILES strings stand for the structures. Bounds are passed on as bounds.

Data set [1] can be described thus: Intrinsic clearance in Wistar rat liver microsomes at 2.5 uM. It is filed as ADME, Microsome. The method in brief:
(§1)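 Liver microsomes (0.5 mg/mL) of human, Wistar rat or NMRI mouse; compound 2.5 μM initial, incubated for various times. Intrinsic clearance (mL/min·g liver) taken as rate of compound consumption under first-order conditions, Clint = Vmax/KM or V/S when S ≪ KM.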

Data set [2] deals with Metabotropic glutamate receptor 2 (Homo sapiens, UniProt Q14416). Briefly: Positive allosteric modulation of human mGluR2 expressed in human Chem1 cells assessed as increase in glutamate-induced intracellular calcium influx preincubated for 30 mins followed by glutamate addition by calcium-5 dye based fluorometric assay. It is filed as functional, cell-based. A digest of the protocol: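 Chem-1 cells stably expressing human mGlu2, 30000 cells/well, overnight at 37 °C. Loaded with Calcium 5 dye (30 min, 37 °C) in buffer with GPT/pyruvate, washed, then compound or vehicle 30 min at 37 °C. Glutamate at EC5-EC20 added after 20 s baseline; fluorescence 485/525 nm read 40 s. ΔF/F from multiple wells; sigmoid fits give EC50, three independent experiments. Final DMSO 1%.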
Sequence of Metabotropic glutamate receptor 2 (Q14416 whole entry): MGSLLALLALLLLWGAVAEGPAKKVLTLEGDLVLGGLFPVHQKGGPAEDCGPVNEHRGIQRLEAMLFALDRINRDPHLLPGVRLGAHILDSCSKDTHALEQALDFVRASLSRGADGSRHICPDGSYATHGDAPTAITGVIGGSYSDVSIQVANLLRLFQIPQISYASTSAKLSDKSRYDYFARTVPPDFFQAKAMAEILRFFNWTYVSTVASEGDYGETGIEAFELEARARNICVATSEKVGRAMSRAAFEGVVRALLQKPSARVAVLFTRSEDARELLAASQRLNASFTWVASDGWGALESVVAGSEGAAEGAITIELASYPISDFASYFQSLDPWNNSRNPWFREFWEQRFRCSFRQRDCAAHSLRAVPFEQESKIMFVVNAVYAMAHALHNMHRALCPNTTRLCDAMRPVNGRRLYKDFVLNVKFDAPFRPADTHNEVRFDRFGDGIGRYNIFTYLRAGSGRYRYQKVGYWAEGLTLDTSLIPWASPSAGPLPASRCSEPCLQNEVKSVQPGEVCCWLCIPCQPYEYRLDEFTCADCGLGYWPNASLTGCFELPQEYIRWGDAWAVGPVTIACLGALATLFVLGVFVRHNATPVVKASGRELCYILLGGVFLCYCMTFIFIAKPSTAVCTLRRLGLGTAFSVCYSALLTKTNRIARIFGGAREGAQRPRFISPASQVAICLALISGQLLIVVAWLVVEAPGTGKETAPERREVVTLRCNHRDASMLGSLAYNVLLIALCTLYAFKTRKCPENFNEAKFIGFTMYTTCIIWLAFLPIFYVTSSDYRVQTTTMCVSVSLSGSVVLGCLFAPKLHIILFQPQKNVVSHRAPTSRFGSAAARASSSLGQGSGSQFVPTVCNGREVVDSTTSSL

Data set [3] can be described thus: Intrinsic clearance in human liver microsomes at 2.5 uM. The format is ADME, Microsome. A digest of the protocol:
as §1
Background: Liver microsomes are vesicles of endoplasmic reticulum, rich in cytochrome P450 enzymes.

Data set [4] is described as follows: Intrinsic clearance in NMRI mouse liver microsomes at 2.5 uM. The format is ADME, Microsome. A digest of the protocol: as §1

In the case of `Fc1cc(Cn2nnc3c(Br)cccc32)ccc1Cl`, the results for the Intrinsic clearance in data set [1], in data set [3] and in data set [4] were 3.1 mL/min/g, 0.4 mL/min/g and 2.2 mL/min/g, respectively. The EC50 (commonly the concentration that produces a half-maximal response) in data set [2] was 18 nM.

Turning to `Clc1ccc(Cn2nnc3c(Br)cccc32)cn1`, in data set [2], the concentration for a half-maximal effect (EC50) was determined as 290 nM.

As to `Fc1cccc2c1nnn2CC1CC1`, the 50% effective concentration (EC50) in data set [2] was 1070 nM.

In the case of `FC(F)(F)c1cc(Br)c2nnn(CC3CC3)c2c1`, the Intrinsic clearance in data set [1] came out at 0.2 mL/min/g; in data set [3], 0.1 mL/min/g; in data set [4] it was 7.7 mL/min/g. Also, the half-maximal effective concentration (EC50) in data set [2] was found to be 140 nM.

Regarding `Brc1ccc(Cn2nnc3c(Br)cccc32)cc1`, the Intrinsic clearance stood at 2.2 mL/min/g in data set [1], 0.4 mL/min/g in data set [3] and 2.6 mL/min/g in data set [4]. Besides, the EC50 in data set [2] is 14 nM.

On to `Brc1cccc2c1nnn2CC1CC1`, for which the Intrinsic clearance in data set [1] came out at 0.6 mL/min/g; in data set [3], 1.3 mL/min/g; in data set [4], 7.7 mL/min/g. In addition, in data set [2], the EC50 is 70 nM.

In the case of `Clc1cccc2c1nnn2CC1CC1`, the Intrinsic clearance in data set [1] came out at 0.5 mL/min/g; in data set [3], 4.2 mL/min/g; in data set [4] it was 5.7 mL/min/g. Moreover, the EC50 in data set [2] came out at 90 nM.

As to `Cn1nnc2c(Br)cccc21`, in data set [2], the EC50 is above 5000 nM.

For `Clc1ccc(Cn2nnc3c(Br)cccc32)cc1`, the Intrinsic clearance in data set [1] was determined as 2.2 mL/min/g; in data set [3], 0.6 mL/min/g; in data set [4] it was 2 mL/min/g. In addition, the concentration giving a half-maximal response (EC50) in data set [2] was 17 nM.

With `Fc1cc(Cl)ccc1-c1ccc(Cn2nnc3c(F)cccc32)cn1`, the values for the Intrinsic clearance in data set [1], in data set [3] and in data set [4] were 0.6 mL/min/g, 0.1 mL/min/g and 2.2 mL/min/g, respectively. Moreover, the 50% effective concentration (EC50) in data set [2] came to 27 nM.

For the compound `FC(F)(F)c1ccc(-c2ccc(Cn3nnc4ccccc43)cc2)c(Cl)c1`, the Intrinsic clearance in data set [1] was determined as 0.5 mL/min/g; in data set [3], 0 mL/min/g; in data set [4], 0.4 mL/min/g. The concentration giving a half-maximal response (EC50) in data set [2] stood at 37 nM.

Consider `N#Cc1cccc2c1nnn2Cc1ccc(-c2ccc(Cl)cc2F)nc1`, for which the Intrinsic clearance in data set [1] came out at 0.1 mL/min/g; in data set [3], 0.05 mL/min/g; in data set [4], 1.6 mL/min/g. Also, the EC50 in data set [2] is 33 nM.

For the compound `Brc1ccc(Cn2nnc3c(Br)cccc32)nc1`, the Intrinsic clearance is 0.7 mL/min/g in data set [1], 0.3 mL/min/g in data set [3] and 1.1 mL/min/g in data set [4]. Further, the concentration giving a half-maximal response (EC50) in data set [2] was 180 nM.

For `Fc1ccccc1-c1ccc(Cn2nnc3ccccc32)cn1`, the 50% effective concentration (EC50) in data set [2] was determined as 600 nM.

On to `CCCn1nnc2c(Br)cccc21`, for which the Intrinsic clearance is 0.8 mL/min/g in data set [1], 4.7 mL/min/g in data set [3] and 7.7 mL/min/g in data set [4]. Further, in data set [2], the EC50 was determined as 270 nM.

As to `c1ccc(-c2ccc(Cn3nnc4ccccc43)cc2)cc1`, the Intrinsic clearance worked out at 12.6 mL/min/g in data set [1], 7.9 mL/min/g in data set [3] and 11.4 mL/min/g in data set [4]. In addition, the concentration for a half-maximal effect (EC50) in data set [2] was 155 nM.

`Brc1ccc(Cn2nnc3c(Br)cccc32)cn1`: the EC50 in data set [2] is 210 nM.

In the case of `Fc1ccc(Cn2nnc3c(Br)cccc32)cc1`, the Intrinsic clearance is 1 mL/min/g in data set [1], 1.2 mL/min/g in data set [3] and 1 mL/min/g in data set [4]. Besides, in data set [2], the concentration for a half-maximal effect (EC50) is 15 nM.

Take `Fc1cc(Cl)ccc1-c1ccc(Cn2nnc3c(C(F)(F)F)cccc32)cn1`: the Intrinsic clearance was determined as 0.2 mL/min/g in data set [1], 0.04 mL/min/g in data set [3] and 0.1 mL/min/g in data set [4]. For the same compound, the concentration giving a half-maximal response (EC50) in data set [2] turned out to be 13 nM.

For the compound `Brc1cccc2c1nnn2CC1CCCC1`, the Intrinsic clearance in data set [1] came to 14.6 mL/min/g; in data set [3], 7.9 mL/min/g; in data set [4], 11.4 mL/min/g. Also, the EC50 in data set [2] came to 30 nM.

As to `Clc1ccc(-c2ccc(Cn3nnc4ccccc43)cn2)cc1`, the results for the Intrinsic clearance in data set [1], in data set [3] and in data set [4] were 1 mL/min/g, 0.2 mL/min/g and 3.8 mL/min/g, respectively. Further, in data set [2], the EC50 was determined as 70 nM.

Turning to `Brc1cccc2c1nnn2CC1CCC1`, the Intrinsic clearance in data set [1] stood at 12 mL/min/g; in data set [3], 8.7 mL/min/g; in data set [4] it was 11.4 mL/min/g. The concentration giving a half-maximal response (EC50) in data set [2] amounted to 20 nM.

Regarding `Fc1ccc(-c2ccc(Cn3nnc4ccccc43)cc2)c(Cl)c1`, the Intrinsic clearance stood at 2.6 mL/min/g in data set [1], 0.7 mL/min/g in data set [3] and 1.5 mL/min/g in data set [4]. In data set [2], the half-maximal effective concentration (EC50) came to 118 nM.

As for `Clc1cc(Br)c2nnn(CC3CC3)c2c1`, the values for the Intrinsic clearance in data set [1], in data set [3] and in data set [4] were 1.1 mL/min/g, 0.5 mL/min/g and 11.4 mL/min/g, respectively. Moreover, in data set [2], the EC50 amounted to 60 nM.

For `Fc1ccc2nnn(Cc3ccc(-c4ccc(Cl)cc4F)nc3)c2c1`, the Intrinsic clearance was 1 mL/min/g in data set [1], 0.1 mL/min/g in data set [3] and 2.2 mL/min/g in data set [4]. Further, the half-maximal effective concentration (EC50) in data set [2] stood at 86 nM.

Regarding `Fc1cccc(Cn2nnc3c(Br)cccc32)c1`, the Intrinsic clearance in data set [1] worked out at 1.6 mL/min/g; in data set [3] it was 1.8 mL/min/g; in data set [4] it was 1.3 mL/min/g. Moreover, in data set [2], the EC50 is 18 nM.

`Fc1ccc2c(c1)nnn2Cc1ccc(-c2ccc(Cl)cc2F)nc1`: the values for the Intrinsic clearance in data set [1], in data set [3] and in data set [4] were 0.5 mL/min/g, 0.1 mL/min/g and 0.7 mL/min/g, respectively. For the same compound, the half-maximal effective concentration (EC50) in data set [2] amounted to 68 nM.

In the case of `Fc1cc(Br)c2nnn(CC3CC3)c2c1`, the Intrinsic clearance in data set [1] came out at 0.5 mL/min/g; in data set [3], 0.4 mL/min/g; in data set [4] it was 5.7 mL/min/g. For the same compound, the EC50 in data set [2] was found to be 70 nM.

As to `Fc1cc(C(F)(F)F)ccc1-c1ccc(Cn2nnc3ccccc32)cc1`, the Intrinsic clearance in data set [1] is 0.4 mL/min/g; in data set [3] it was 0.1 mL/min/g; in data set [4], 1.2 mL/min/g. Also, in data set [2], the concentration giving a half-maximal response (EC50) was 29 nM.

With `Fc1cc(Cl)ccc1-c1ccc(Cn2nnc3ccccc32)cc1`, the results for the Intrinsic clearance in data set [1], in data set [3] and in data set [4] were 1.3 mL/min/g, 0.4 mL/min/g and 1.1 mL/min/g, respectively. The 50% effective concentration (EC50) in data set [2] was 28 nM.

On to `Fc1cc(Cl)ccc1-c1ccc(Cn2nnc3ccccc32)nc1`, for which the Intrinsic clearance in data set [1] worked out at 2.3 mL/min/g; in data set [3], 0.8 mL/min/g; in data set [4], 1.6 mL/min/g. Also, the EC50 in data set [2] was 141 nM.

On to `CCCCn1nnc2c(Br)cccc21`, for which the figures for the Intrinsic clearance in data set [1], in data set [3] and in data set [4] were 4.4 mL/min/g, 9.5 mL/min/g and 8.3 mL/min/g, respectively. In addition, the EC50 in data set [2] turned out to be 60 nM.

With `CCn1nnc2c(Br)cccc21`, the EC50 in data set [2] is 2240 nM.

For the compound `N#Cc1cccc2c1nnn2CC1CC1`, the EC50 in data set [2] came out at 620 nM.

Consider `COc1cc(Br)c2nnn(CC3CC3)c2c1`, for which the concentration giving a half-maximal response (EC50) in data set [2] came out at 730 nM.
